Reference: paper PMC2635573 (Molecular pharmacology, 2008)
Like-named read-outs stand apart in the source and are kept apart here. Non-standard residues stand in square brackets, D forms with d. Residues, ends and D or L forms follow the SMILES beside them. *: point of attachment. X1 = COC1=CC(=O)N(C(=O)[C@@H](O*)C(C)C)[C@H]1Cc1ccccc1; NMe2Val = CC(C)[C@@H](C(=O)*)N(C)C; NMeV = CN[C@H](C(=O)O)C(C)C; Cbz = O=C(OCc1ccccc1)*; NHtBu = CC(C)(C)N*

How the values were obtained:
[1] = tested on: CCRF-CEM leukemia cells; assay: cells; assay type: cell-based, human; conditions: for -fold difference in IC50 (+ BCPP versus − BCPP) / IC50: 24 h; for IC50: read-out: IC50 − BCPP
[2] = molecular target: purified bovine brain tubulin (Bos taurus, UniProt P81947+Q6B856); assay: Inhibition of tubulin assembly; assay type: biochemical
Sequence of purified bovine brain tubulin (P81947 whole entry): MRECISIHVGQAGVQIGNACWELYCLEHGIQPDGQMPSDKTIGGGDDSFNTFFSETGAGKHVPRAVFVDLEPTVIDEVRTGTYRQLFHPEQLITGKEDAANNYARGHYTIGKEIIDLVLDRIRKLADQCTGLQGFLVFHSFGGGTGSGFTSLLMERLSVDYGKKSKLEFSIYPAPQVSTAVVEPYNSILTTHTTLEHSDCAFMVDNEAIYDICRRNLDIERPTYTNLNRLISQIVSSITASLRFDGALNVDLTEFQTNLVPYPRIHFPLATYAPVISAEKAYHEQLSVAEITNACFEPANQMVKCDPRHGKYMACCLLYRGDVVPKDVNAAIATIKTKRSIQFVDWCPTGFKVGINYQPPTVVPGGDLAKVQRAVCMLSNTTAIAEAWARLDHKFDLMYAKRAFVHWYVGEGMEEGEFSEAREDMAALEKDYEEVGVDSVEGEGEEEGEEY
Sequence of purified bovine brain tubulin (Q6B856 whole entry): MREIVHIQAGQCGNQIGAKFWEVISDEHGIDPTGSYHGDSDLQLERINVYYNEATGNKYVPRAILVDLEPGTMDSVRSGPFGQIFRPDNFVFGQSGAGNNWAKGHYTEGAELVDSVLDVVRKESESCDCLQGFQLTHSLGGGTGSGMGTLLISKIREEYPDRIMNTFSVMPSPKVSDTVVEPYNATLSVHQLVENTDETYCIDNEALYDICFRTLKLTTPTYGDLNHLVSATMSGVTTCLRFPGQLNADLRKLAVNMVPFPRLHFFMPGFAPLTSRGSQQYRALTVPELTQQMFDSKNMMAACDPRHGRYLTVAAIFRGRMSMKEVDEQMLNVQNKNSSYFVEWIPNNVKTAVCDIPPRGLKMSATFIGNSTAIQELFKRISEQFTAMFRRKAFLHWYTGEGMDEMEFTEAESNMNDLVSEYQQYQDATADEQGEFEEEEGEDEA

[3] = tested on: Burkitt lymphoma CA46 cells; assay: Inhibition of growth of CA46 cells; assay type: cell-based, human
Method in brief: (§1)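 Suspension lines were grown in RPMI 1640 with 5% fetal bovine serum (10% for CA46) at 37°C in humidified 5% CO₂. Test compound was added in DMSO (0.1% final) at varying concentrations. Growth was measured as cell number with a particle counter, and the IC₅₀ was derived from it.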

[4] = tested on: P-glycoprotein; conditions: ref Aherne et al., 1996; cited from earlier work
[5] = tested on: SR cells; assay: Inhibition of cell growth, SR cells; assay type: cell-based, human; conditions: mean ± S.D.
Method in brief: as §1

[6] = tested on: CCRF-CEM cells; assay: Inhibition of cell growth, CCRF-CEM cells; assay type: cell-based, human; conditions: mean ± S.D.
Method in brief: as §1

[7] = tested on: K-562 cells; assay: Inhibition of cell growth, K-562 cells; assay type: cell-based, human; conditions: mean ± S.D.
Method in brief: as §1

[8] = tested on: MOLT-4 cells; assay: Inhibition of cell growth, MOLT-4 cells; assay type: cell-based, human; conditions: mean ± S.D.
Method in brief: as §1

[9] = tested on: RPMI-8226 cells; assay: Inhibition of cell growth, RPMI-8226 cells; assay type: cell-based, human; conditions: mean ± S.D.
Method in brief: as §1

[10] = tested on: SR cells; assay: [^3H]Tasidotin uptake and metabolism, SR cells; assay type: in vitro ADME, human; conditions: 0.1 μM [^3H]tasidotin, 16 h
Method in brief: (§2)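 Log-phase cells at ~10⁶ cells/ml were given 0.1 μM [³H]test compound for 16 h (CA46 also 5 min). Cells were centrifuged, washed twice in PBS pH 7.2 and sonicated in water. Extracts were boiled 5 min, clarified, and precipitated with 3 volumes of ethanol. Radiolabel and protein were measured in supernatants and pellets. Supernatants in 0.1% TFA were run on C18 HPLC (10–60% acetonitrile, 10 min, 40°C) with in-line radioactivity detection and peak areas. Pellet label was taken as protein-incorporated proline.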

[11] = tested on: CCRF-CEM cells; assay: [^3H]Tasidotin uptake and metabolism, CCRF-CEM cells; assay type: in vitro ADME, human; conditions: 0.1 μM [^3H]tasidotin, 16 h
Method in brief: as §2

[12] = tested on: CA46 Burkitt lymphoma cells; assay: [^3H]Tasidotin uptake and metabolism, CA46 cells; assay type: in vitro ADME, human; conditions: 0.1 μM [^3H]tasidotin
[13] = tested on: K-562 cells; assay: [^3H]Tasidotin uptake and metabolism, K-562 cells; assay type: in vitro ADME, human; conditions: 0.1 μM [^3H]tasidotin, 16 h
Method in brief: as §2

[14] = tested on: MOLT-4 cells; assay: [^3H]Tasidotin uptake and metabolism, MOLT-4 cells; assay type: in vitro ADME, human; conditions: 0.1 μM [^3H]tasidotin, 16 h
Method in brief: as §2

[15] = tested on: RPMI-8226 cells; assay: [^3H]Tasidotin uptake and metabolism, RPMI-8226 cells; assay type: in vitro ADME, human; conditions: 0.1 μM [^3H]tasidotin, 16 h
Method in brief: as §2

[16] = tested on: HL-60 (TB) cells
[17] = tested on: NCI/ADR-RES; conditions: multidrug resistant, P-glycoprotein expressing
[18] = tested on: MDA-MB-435 line
[19] = tested on: HS 578-T line
[20] = tested on: HL-60 (TB) cells; remark: listed apart in the source
[21] = tested on: SR, CCRF-CEM, and HL-60 (TB)
[22] = tested on: CA46, K-562, MOLT-4, and RPMI-8226; conditions: less sensitive cell lines, 0.1 μM [^3H]tasidotin, 16 h
[23] = tested on: SR, CCRF-CEM, and HL-60 (TB); remark: listed apart in the source
[24] = tested on: CA46, K-562, MOLT-4, and RPMI-8226
[25] = read-out: IC50 Growth of CA46 Cells, 48-h incubation at 37°C, increase in cell number
[26] = 16 h, % of supernatant radiolabel

For `O=C[C@@H]1CCCN1C(=O)[C@@H]1CCCN1C(=O)OCc1ccccc1` [BCPP, N-benzyloxycarbonylprolylprolinal] (Cbz-Pro-Pro-aldehyde), the “Effect of BCPP itself on the growth of the cells” value ([1]; CCRF-CEM cells, 12.5 μM BCPP) was “negligible effects”.

For `COc1ccc(/C=C\c2cc(OC)c(OC)c(OC)c2)cc1O` [Combretastatin A-4], the “Effect of BCPP on the inhibition of CCRF-CEM cell growth by the drug” value ([1]; CCRF-CEM cells, 12.5 μM BCPP) was “no effect”, the “-fold difference in IC50 (+ BCPP versus − BCPP)” value (“-fold difference in IC50” for short) ([1]; CCRF-CEM cells, 12.5 μM BCPP) was 0.8 -fold and the IC50 ([1]; Homo sapiens, CCRF-CEM) was 2.3 ± 0.3 nM.

`CC[C@H](C)[C@@H]([C@@H](CC(=O)N1CCC[C@H]1[C@H](OC)[C@@H](C)C(=O)N[C@@H](Cc1ccccc1)c1nccs1)OC)N(C)C(=O)[C@@H](NC(=O)[C@H](C(C)C)N(C)C)C(C)C` [Dolastatin 10, reference compound] showed an IC50 [2] of 800 ± 100 nM and an IC50 [3, 25] of 0.03 nM.

For `COC1=CC(=O)N(C(=O)[C@@H](OC(=O)[C@@H]2CCCN2C(=O)[C@@H]2CCCN2C(=O)[C@H](C(C)C)N(C)C(=O)[C@@H](NC(=O)[C@H](C(C)C)N(C)C)C(C)C)C(C)C)[C@H]1Cc1ccccc1` [Dolastatin 15, reference compound] (NMe2Val-V[NMeV]PP-X1), the IC50 [2] is listed as 5600 ± 900 nM, the IC50 [3, 25] is listed as 3 nM and the P-glycoprotein substrate [4] is listed as “P-glycoprotein substrate”.

With `CN(Cc1cnc2nc(N)nc(N)c2n1)c1ccc(C(=O)N[C@@H](CCC(=O)O)C(=O)O)cc1` [Methotrexate] the “Effect of BCPP on the inhibition of CCRF-CEM cell growth by the drug” value ([1]; CCRF-CEM cells, 12.5 μM BCPP) was “no effect”, the “-fold difference in IC50” value ([1]; CCRF-CEM cells, 12.5 μM BCPP) was 1.1 -fold and the IC50 ([1]; Homo sapiens, CCRF-CEM) was 7.3 ± 0.8 nM.

For `CC(C)[C@H](NC(=O)[C@H](C(C)C)N(C)C)C(=O)N(C)[C@H](C(=O)N1CCC[C@H]1C(=O)N1CCC[C@H]1C(=O)NC(C)(C)C)C(C)C` [Tasidotin] (NMe2Val-V[NMeV]PP-NHtBu), the IC50 [2] was 10000 ± 400 nM, the “Fold less active as inhibitor of tubulin assembly than dolastatin 10” value ([2]; ratio of tubulin assembly IC50 values) was “more than 12 -fold” and the IC50 ([3]; CA46 cells (Table 2), mean ± S.D.) was 100 ± 5 nM. For the same compound, the IC50 [3, 25] was 100 ± 5 nM, the IC50 [5] was 20 ± 1 nM and the IC50 [6] was 30 ± 7 nM. It also gave an IC50 [7] of 230 ± 30 nM, an IC50 [8] of 230 ± 30 nM and an IC50 [9] of 300 ± 20 nM. The “-fold difference in IC50” value ([1]; CCRF-CEM cells, 12.5 μM BCPP) was 30 -fold, the IC50 ([1]; CCRF-CEM cells, without BCPP, cell number) was 40 ± 10 nM and the “Free Proline in Supernatant” value [10] was 5.0 fmol / μg cell protein. For the same compound, the “Proline from Pellets” value [10] was 9.8 fmol / μg cell protein, the “Total Proline in Supernatant (All Forms)” value [10] was 51 ± 9% and the “Total Tasidotin-Derived Proline (Total Tasidotin Uptake)” value (shortened to “Total Tasidotin-Derived Proline”) [10] was 20 ± 5 fmol / μg cell protein. For the same compound, the “Free Proline in Supernatant” value ([10]; % of supernatant radiolabel) was 49%, the “Proline in P5 in Supernatant” value ([10]; % of supernatant radiolabel) was 51 ± 7% and the “Free Proline in Supernatant” value [11] was 11.5 fmol / μg cell protein. The “Total Proline in Supernatant (All Forms)” value [11] was 52 ± 4%, the “Total Tasidotin-Derived Proline” value [11] was 24 ± 9 fmol / μg cell protein and the “Free Proline in Supernatant” value ([11]; % of supernatant radiolabel) was 48%. The “Proline in P5 in Supernatant” value ([11]; % of supernatant radiolabel) was 62 ± 10%, the “Soluble intracellular radiolabel remaining as tasidotin” value ([12]; 5 min) was “Approximately 48%” and the “Soluble intracellular radiolabel with the mobility of P5” value ([12]; 5 min) was “approximately 17%”. The “Soluble radiolabel that had undergone further metabolism (unbound proline peak)” value ([12]; 5 min) was “approximately 35%”, the “Free Proline in Supernatant” value ([12]; 16 h) was 2.8 fmol / μg cell protein and the “Proline from Pellets” value ([12]; 16 h) was 7.1 fmol / μg cell protein. For the same compound, the “Total Proline in Supernatant (All Forms)” value ([12]; 16 h) was 41 ± 1%, the “Total Tasidotin-Derived Proline” value ([12]; 16 h) was 12 ± 0.6 fmol / μg cell protein and the “Free Proline in Supernatant” value [12, 26] was 58%. The “Proline in P5 in Supernatant” value [12, 26] was 42 ± 10%, the “Radiolabel in the unbound proline peak” value ([12]; 96 h) was “approximately 38%” and the “Radiolabel remaining as tasidotin” value ([12]; 96 h) was “approximately 6%”. The “Total radiolabel with the mobility of P5” value ([12]; 96 h) was “approximately 56%”, the “Free Proline in Supernatant” value [13] was 4.2 fmol / μg cell protein and the “Proline from Pellets” value [13] was 9.0 fmol / μg cell protein. For the same compound, the “Total Proline in Supernatant (All Forms)” value [13] was 42 ± 9%, the “Total Tasidotin-Derived Proline” value [13] was 15.5 ± 2 fmol / μg cell protein and the “Free Proline in Supernatant” value ([13]; % of supernatant radiolabel) was 64%. The “Proline in P5 in Supernatant” value ([13]; % of supernatant radiolabel) was 36 ± 6%, the “Free Proline in Supernatant” value [14] was 3.5 fmol / μg cell protein and the “Proline from Pellets” value [14] was 7.0 fmol / μg cell protein. For the same compound, the “Total Proline in Supernatant (All Forms)” value [14] was 46 ± 7%, the “Total Tasidotin-Derived Proline” value [14] was 13 ± 3 fmol / μg cell protein and the “Free Proline in Supernatant” value ([14]; % of supernatant radiolabel) was 59%. For the same compound, the “Proline in P5 in Supernatant” value ([14]; % of supernatant radiolabel) was 41 ± 9%, the “Free Proline in Supernatant” value [15] was 1.6 fmol / μg cell protein and the “Proline from Pellets” value [15] was 5.8 fmol / μg cell protein. The “Total Proline in Supernatant (All Forms)” value [15] was 31 ± 5%, the “Total Tasidotin-Derived Proline” value [15] was 8.4 ± 3 fmol / μg cell protein and the “Free Proline in Supernatant” value ([15]; % of supernatant radiolabel) was 61%. The “Proline in P5 in Supernatant” value ([15]; % of supernatant radiolabel) was 39 ± 5%, the IC50 [16] was 36 ± 6 nM and the IC50 [17] was > 1000 nM. The IC50 [18] was 4 nM, the IC50 [19] was 200 nM and the “Proline from Pellets” value [20] was 12.4 fmol / μg cell protein. The “Total Proline in Supernatant (All Forms)” value [20] was 54 ± 10%, the “Total Tasidotin-Derived Proline” value [20] was 27 ± 3 fmol / μg cell protein and the “Intracellular P5” value [21] was 5.2-7.7 fmol/μg cell protein. The “Share of total uptake as P5, average” value [21] was 29%, the “Share of total uptake as proline, average” value [21] was 71% and the “Share of total uptake as P5, average” value [22] was 16%. The “Share of total uptake as proline, average” value [22] was 84%, the “Total uptake, average” value [22] was 12 fmol/μg of cell protein and the IC50 [23] was 20 to 36 nM. It also gave an IC50 [24] of 100 to 300 nM.
